MC4R antagonist – MC4R antagonists of cAMP signaling, primary screen, cell-based, TR-FRET, antagonist arm of biased-ligand search | MC4R-expressing cells, MTII-stimulated cAMP, LANCE TR-FRET | inhibition, % at 6.5 µM | 360,000 tested, 0.48% active | AID 540295, 2011;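 active = inhibition above its plate's cutoff, the mean of tested wells on that plate plus 3 SD, cut at about 29% in these data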;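 note: 0% = Melanotan II alone and 100% = Melanotan II plus saturating MCL0020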
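material = U2OS cells stably expressing human melanocortin 4 receptor (MC4R) | also added = Melanotan II challenge | dosing = single nominal compound dose of 6.5 µM | detection = TR-FRET with Eu-cAMP and labeled anti-cAMP, 671 nm | replication = singlicate | timing = compound 30 min, challenge 1 h, detection 1 h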
MC4R barr agon – MC4R agonists recruiting beta-arrestin, primary screen, cell-based, luminescence, agonist arm of biased-ligand search | Melanocortin receptor 4 (Homo sapiens), P32245 | U2OS MC4R beta-arrestin complementation; percent of melanotan II response, DMSO zero | activation, % at 8.9 µM | 360,000 tested, 0.98% active;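 active = activation above a per-plate cutoff, the mean activation of sample wells on that plate plus 3 SD, cut at about 8% in these data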
TLR4-MyD88 BLA – inhibitors of TLR4-MyD88 association in cells, primary screen, cell-based, HeLa CL3-4, BLA complementation, FRET ratio. Toll-like receptor 4 (Homo sapiens) + Myeloid differentiation primary response protein …. HeLa CL3-4 TLR4/MyD88 BLA complementation. inhibition, % at 8.4 µM. 200,000 tested, 0.18% active; in the data active = inhibition above about 25%;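 note: 0% = vehicle and 100% = reference inhibitor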
NOD2-RIPK2 inh – NOD2-RIPK2 binding disruptors in cells, primary screen, fluorescence, CHO cells, BLA complementation; Receptor-interacting serine/threonine-protein kinase 2 (Homo sapiens), O43353; CCF4 ratio; inhibition, % at 4.98 µM; 360,000 tested, 0.38% active; AID 624267, 2012; in the data active = inhibition above about 21%;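 note: 0% = vehicle only and 100% = reference blocker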
Target sequence (O43353 whole entry, looked up): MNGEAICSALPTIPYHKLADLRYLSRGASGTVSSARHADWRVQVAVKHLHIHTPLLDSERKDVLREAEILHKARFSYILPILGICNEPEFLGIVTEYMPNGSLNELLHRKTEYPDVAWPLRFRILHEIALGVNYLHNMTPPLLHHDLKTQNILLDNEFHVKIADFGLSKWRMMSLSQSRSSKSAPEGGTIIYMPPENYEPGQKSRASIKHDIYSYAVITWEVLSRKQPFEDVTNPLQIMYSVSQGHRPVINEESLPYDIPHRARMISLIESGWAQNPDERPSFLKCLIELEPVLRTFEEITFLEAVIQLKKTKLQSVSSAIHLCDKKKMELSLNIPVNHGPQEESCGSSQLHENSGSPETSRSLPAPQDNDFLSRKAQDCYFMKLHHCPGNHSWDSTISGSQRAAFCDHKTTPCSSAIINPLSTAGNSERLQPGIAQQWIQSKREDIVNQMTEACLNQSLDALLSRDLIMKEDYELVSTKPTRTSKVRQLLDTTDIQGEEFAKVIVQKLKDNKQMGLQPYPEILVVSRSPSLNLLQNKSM
TLR9-MyD88 block – inhibitors of TLR9-MyD88 association in cells, primary screen, cell-based, CHO, BLA complementation, fluorescence; inhibition, % at 4.98 µM; Toll-like receptor 9 (Homo sapiens) + Myeloid differentiation primary response protein …; CCF4 FRET ratio; 340,000 tested, 0.21% active; AID 504734, 2011;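 active = inhibition above the mean over all tested compounds plus 3 SD, cut at about 21% in these data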;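 note: 0% = DMSO only wells and 100% = clavulanate BLA inhibitor control wells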
beta cell repl – inducers of MIN6 beta-cell proliferation, primary screen, ATP luminescence, uHTS | 330,000 tested, 0.29% active | MIN6 cells proliferation, ATPlite luminescence, 48 h; cells starved in 0.2% serum; 100% = growth in 10% serum | AID 2380, 2010 | proliferation, % at 10 µM;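 active = compounds whose signal lies at least 3.5 SD above the mean of all wells on their plate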;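 note: 0% = DMSO-treated cells in low-serum medium and 100% = 10% serum control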
cAMP nonselect – nonselective cAMP signaling inhibitors, parental cells, counter-screen for MC4R biased antagonist project, cell-based, TR-FRET, U2OS, forskolin, triplicate. shares compounds with MC4R antagonist. LANCE TR-FRET. inhibition, % at 6.5 µM. 1,600 tested, 26% active;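 active = mean inhibition over triplicates above the low-control well mean plus 3 SD, set per campaign, cut at about 13% in these data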;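 note: signal is single emission at 671 nm which falls as cellular cAMP rises; 0% = forskolin-stimulated wells and 100% = buffer without forskolin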
MC4R cAMP antag – MC4R cAMP antagonists, retest, confirmation, cell-based, TR-FRET; MC4R-expressing cells, MTII-stimulated cAMP; shares compounds with MC4R antagonist; AID 602195, 2012; 1,600 tested, 27% active; inhibition, % at 6.5 µM; in the data active = inhibition above about 29%;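 note: 0% = agonist stimulated wells alone and 100% = agonist stimulated wells plus saturating reference antagonist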
MC4R barr conf – MC4R beta-arrestin agonists, retest, confirmation, cell-based, luminescence, U2OS | shares compounds with MC4R barr agon | U2OS MC4R beta-arrestin recruitment; scaled DMSO 0%, Melanotan II 100% | activation, % at 8.9 µM | 2,400 tested, 31% active | AID 602192, 2012;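 active = mean activation across replicates above the hit cutoff set in the earlier primary screen, cut at about 8% in these data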
MOR-DOR barr ag – agonists of MOR-DOR heterodimerization, counter-screen for MC4R biased agonist project, cell-based, luminescence; shares compounds with MC4R barr agon; U2OS PathHunter beta-arrestin, beta-gal luminescence; percent of deltorphin B response, DMSO zero; activation, % at 9.2 µM; 2,400 tested, 5.8% active; AID 602194, 2012;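 active = mean activation across replicates exceeds the hit threshold derived in the earlier primary screen, cut at about 18% in these data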;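 note: 100% = deltorphin B at 0.9 µM final and 0% = DMSO alone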
Active calls of the source: *. Shown are actives, neighbours in structure and some others; about 2.1% of the full set was active somewhere.

Cc1noc(C)c1CN1C(=O)c2ccc([N+](=O)[O-])cc2C1=O was read as MC4R antagonist 4, MC4R barr agon -1, NOD2-RIPK2 inh -8, TLR9-MyD88 block 7 and beta cell repl 2.
For O=C1c2cc([N+](=O)[O-])ccc2-c2cc(Br)c(N=C(NO)C(F)(F)F)cc21 the results were MC4R antagonist 35*, MC4R barr agon 14*, NOD2-RIPK2 inh -1, TLR9-MyD88 block 9, cAMP nonselect -3, MC4R cAMP antag -4, MC4R barr conf 13* and MOR-DOR barr ag 6.
Screening CC(=O)Nc1cccc(-c2cc(NC=O)c3ncc(-c4cccc(C(C)=O)c4)n3c2)c1 returned MC4R antagonist -16, MC4R barr agon 5 and NOD2-RIPK2 inh -7.
`O=C(CSc1c2c(nc3ccc(Cl)cc13)CCCC2)N1CCN(C(=O)c2ccco2)CC1` gave MC4R antagonist 41*, MC4R barr agon -2, NOD2-RIPK2 inh 2, TLR9-MyD88 block -2, cAMP nonselect -10 and MC4R cAMP antag 21.
`COc1cccc(-c2nc(-c3ccc(NC(=O)Cc4ccccc4OC)cc3)no2)c1` gave MC4R antagonist -6, MC4R barr agon 2, TLR4-MyD88 BLA -15, NOD2-RIPK2 inh -10 and TLR9-MyD88 block -2.
CC(C)=CC(=O)N1CCC(n2nccc2NC(=O)CCc2ccccc2)CC1 was read as MC4R antagonist 35*, MC4R barr agon 3, NOD2-RIPK2 inh 0, TLR9-MyD88 block 1, beta cell repl 4, cAMP nonselect 4 and MC4R cAMP antag 6.
Screening O=C(Nc1nc2ccc(SC(F)F)cc2s1)c1ccc(NS(=O)(=O)c2ccc(F)c(F)c2)cc1 returned MC4R antagonist 37*, MC4R barr agon 35*, TLR4-MyD88 BLA 10, NOD2-RIPK2 inh 1, TLR9-MyD88 block 2, beta cell repl -5, cAMP nonselect 2, MC4R cAMP antag -3, MC4R barr conf 34* and MOR-DOR barr ag 3.
Screening CCOc1ccc(NC(=O)N[C@@H](CCSC)C(=O)OC)cc1 returned MC4R antagonist -4, MC4R barr agon 6, TLR4-MyD88 BLA 0, NOD2-RIPK2 inh 2, TLR9-MyD88 block -3 and beta cell repl 0.
`CCCCNc1c(-c2cccc(-c3cc(C(C)=O)cs3)c2)nc2ccc(C)cn12` gave MC4R antagonist 50*, MC4R barr agon 19*, NOD2-RIPK2 inh -13, TLR9-MyD88 block 4, beta cell repl -7, cAMP nonselect 9, MC4R cAMP antag 19, MC4R barr conf 24* and MOR-DOR barr ag 7.
For Cc1cc(OC(C)C(=O)NCCCN2CCOCC2)c2c(C)c(C)c(=O)oc2c1 (configuration not stated) the results were MC4R antagonist 6, MC4R barr agon -2, NOD2-RIPK2 inh -5, TLR9-MyD88 block 10 and beta cell repl -2.
COc1cccc(C(=O)C(C#N)=C(SC)SC)c1 was read as MC4R antagonist 42*, MC4R barr agon 24*, NOD2-RIPK2 inh -5, TLR9-MyD88 block -5, beta cell repl -4, cAMP nonselect 10, MC4R cAMP antag 23, MC4R barr conf 14* and MOR-DOR barr ag 19*.
Screening COc1cc(C(=O)NCC(=O)N/N=C/c2ccc(OC(=O)c3ccco3)cc2)cc(OC)c1OC returned MC4R antagonist -9, MC4R barr agon -3, TLR4-MyD88 BLA -14, NOD2-RIPK2 inh -5, TLR9-MyD88 block -2 and beta cell repl -3.
Cc1ccc(OCC(=O)NC(=S)Nc2ccc3c4c(cccc24)CC3)cc1 was read as MC4R antagonist 39*, MC4R barr agon 13*, TLR4-MyD88 BLA -17, NOD2-RIPK2 inh 14, TLR9-MyD88 block 4, beta cell repl 0, cAMP nonselect 7, MC4R cAMP antag 14, MC4R barr conf 12* and MOR-DOR barr ag 3.
Screening COc1ccc(NC(=O)c2ccc(S(=O)(=O)N3CCCC3)cc2)cc1OC returned MC4R antagonist 13, MC4R barr agon 0, NOD2-RIPK2 inh -11, TLR9-MyD88 block -15 and beta cell repl 0.
`Cc1cc(O)c(C(C)C)cc1C1(c2cc(C(C)C)c(O)cc2C)OC(=O)c2ccccc21` gave MC4R antagonist 31*, MC4R barr agon 19*, NOD2-RIPK2 inh 7, TLR9-MyD88 block -4, beta cell repl -4, cAMP nonselect 6, MC4R cAMP antag 29*, MC4R barr conf 8.6* and MOR-DOR barr ag 9.
Screening Cc1ccc(Cl)cc1-n1c(SCC(=O)NCCC2=CCCCC2)nc2n[nH]c(C)c2c1=N returned MC4R antagonist 11, MC4R barr agon 1, NOD2-RIPK2 inh -6, TLR9-MyD88 block -6 and beta cell repl -3.
Screening CC[C@]12c3[nH]c4ccc(Cl)cc4c3CCN1C(=O)[C@@H](CC(=O)NCCCn1ccnc1)C[C@@H]2C(=O)N1CCN(C(=O)C2CC2)CC1 returned MC4R antagonist 5, MC4R barr agon -1, NOD2-RIPK2 inh 3 and TLR9-MyD88 block -7.
`Cc1ccc(F)c(NC(=O)c2cncn2-c2ccccc2)c1` gave MC4R antagonist 30*, MC4R barr agon -1, NOD2-RIPK2 inh -6, TLR9-MyD88 block -9, beta cell repl -2, cAMP nonselect 0 and MC4R cAMP antag -9.
